The text below walks through data of ChEMBL document CHEMBL1135512 (J Med Chem, 2002).

A short description of series [1]: Partition coefficient (logP). Conditions: octanol/water. It counts as physicochemical.
The test system of series [2] is Plasmodium falciparum. Kind of series: Concentration required to reduce chloroquine IC50 by 50%. The series is classed as functional, organism-based. Conditions: Plasmodium falciparum. The procedure, abridged: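 Synergy isotopic microtest on sorbitol-synchronized W2 (Indochina) and 3D7 in RPMI 1640 with 10% human serum, HEPES/NaHCO3, parasitemia 0.5%, hematocrit 1.5%. CQ was combined with subinhibitory fixed DEEA concentrations, and 3H-hypoxanthine was added for 48 h at 37 °C under 10% O2/6% CO2/84% N2. Reversal IC50 is the DEEA concentration halving CQ IC50, found by nonlinear regression of log-dose/IC50.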

The test system of series [3] is Plasmodium falciparum. Description: In vitro inhibitory activity against multidrug-resistant Plasmodium falciparum W2 Indochina. It counts as functional, organism-based. In outline:
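Clone W2 (Indochina), sorbitol-synchronized, was grown in RPMI 1640 with 10% human serum, 25 mM HEPES and 25 mM NaHCO3, at final parasitemia 0.5% and hematocrit 1.5%. The drug was present for 48 h at 37 °C under 10% O2/6% CO2/84% N2. Growth was read as 3H-hypoxanthine uptake (1 μCi/well). IC50 came from nonlinear regression of log-dose/response as the geometric mean with 95% CI.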

A short description of series [4]: In vitro hemolytic concentration on uninfected erythrocytes. The series is classed as functional, Homo sapiens. The procedure, abridged: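 Washed A+ human erythrocytes were held at 1.5% hematocrit in RPMI 1640 with 10% human serum, 25 mM HEPES and 25 mM NaHCO3. Drug (2 mM to 1 μM final, triplicate) was added for 42 h at 37 °C under 10% O2/6% CO2. Released hemoglobin in supernatant was measured with TMB/H2O2 at 455 nm. HC50 is relative to 5% saponin lysis, by nonlinear regression.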

The nature of series [5]: Cytotoxicity against Chinese hamster ovary cells. It counts as cell-based, Cricetulus griseus. In outline:
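Cells were then exposed to graded drug concentrations for 48 h at 37 °C, 5% CO2. MTT (1 mg/mL in PBS) was added for 3 h, and formazan was dissolved in DMSO and read at 570/630 nm. IC50 came from nonlinear regression versus drug-free wells.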

For series [6], the system named is Plasmodium falciparum. Description: Percent reversal against Plasmodium falciparum W2 at 1 uM DEEA. The series is classed as functional.
Series [7] in a line: Partition coefficient (logD7.0). Particulars: octanol/water. The series is classed as physicochemical.
The test system of series [8] is Plasmodium falciparum. Description: Accumulation coefficient of chloroquine at 1 uM-10 uM of DEEA against Plasmodium falciparum W2. It counts as functional. The procedure, abridged: (§1)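 W2 infected erythrocytes were suspended in RPMI 1640 with 25 mM HEPES and 25 mM NaHCO3 (2% parasitemia, 2% hematocrit). They were mixed over silicone oil with buffer holding [3H]CQ (26 Ci/mmol) plus DEEA at 1 or 10 μM. Incubation was 1 h at 37 °C under 10% O2/6% CO2/84% N2, followed by 1 min centrifugation. Ratio = parasite [3H]CQ (infected minus uninfected cells) / same-volume buffer.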

Series [9] in a line: Dissociation constant (pKa). The series is classed as physicochemical.
Series [10] deals with Plasmodium falciparum. Kind of series: Accumulation coefficient of chloroquine at 1 uM-10 uM of DEEA against Plasmodium falciparum W2;Range is from 30-23. The series is classed as functional. The procedure, abridged:
as §1

Series [11] concerns Plasmodium falciparum. Description: Percent reversal against Plasmodium falciparum W2 at 1 uM DEEA.
Series [12] concerns Plasmodium falciparum. Kind of series: Accumulation coefficient of chloroquine at 1 uM-10 uMof DEEA against Plasmodium falciparum W2. The series is classed as functional. The procedure, abridged:
as §1

The test system of series [13] is Plasmodium falciparum. Description: Accumulation coefficient of chloroquine at 1 uM-10 uM of DEEA against Plasmodium falciparum 3D7. The series is classed as functional.
Series [14] has as its system Plasmodium falciparum. Description: Accumulation coefficient of chloroquine at 1 uM-10 uM of DEEA against Plasmodium falciparum W2; Range is from 37-42. It counts as functional. In outline: as §1

What is called logP is the decadic logarithm of the partition coefficient of the neutral form, usually between octanol and water. As usually defined, the IC50 is the concentration that gives 50% inhibition. A high value points to weaker potency in that assay. What is called HC50 is the concentration that lyses half of the red blood cells. The low end stands for stronger haemolysis, the high end for weaker haemolysis. What is called logD is lipophilicity at a set pH, counting ionised and neutral species. One may read the pKa as the pH at which an ionisable group is half protonated. Consider `CC1C2c3ccccc3C(c3ccccc32)C1CN(C)C` (stereo not given), for which, in series [1] (read-out: logP), the log partition coefficient (logP) is 4.24. Further, the IC50 in the series on Plasmodium falciparum [2] is 0.4 µM; in the series with Plasmodium falciparum [3] (Plasmodium falciparum), 30 µM. For the same compound, the HC50 in [4] came to 1402 µM. Besides, in series [5], the Cytotoxicity is 711 µM. In addition, the Reversal with Plasmodium falciparum [6] was determined as 60%. Further, the logD in series [7] (pH 7, read-out: logD) was 2.25. The Accumulation coefficient in the series on Plasmodium falciparum [8] is listed as 62. Also, the pKa in series [9] is 8.99.

In the series with Plasmodium falciparum [10], `CN(C)C(=O)C1=C(C(=O)N(C)C)C2c3ccccc3C1c1ccccc12` yielded an Accumulation coefficient of 30. Moreover, in series [1] (read-out: logP), the logP amounted to 2.15. The values for the IC50 with Plasmodium falciparum [2] and in the series with Plasmodium falciparum [3] (Plasmodium falciparum) were > 50 µM and 36.5 µM, respectively. In addition, the HC50 in series [4] is >2000 µM. Moreover, the Cytotoxicity in series [5] is > 2000 µM. In addition, the Reversal with Plasmodium falciparum [6] is on record as 0%. Moreover, the pH-dependent lipophilicity (logD) in [7] (pH 7, read-out: logD) turned out to be 2.15.

Take `CC1C2c3ccccc3C(c3ccccc32)C1C(=O)Nc1cccnc1` (stereo not given): the lipophilicity (logP) in [1] (read-out: logP) stood at 3.85. Half-maximal inhibition in the series on Plasmodium falciparum [3] (Plasmodium falciparum) (IC50) required 164 µM. Moreover, the HC50 in series [4] is >2000 µM. Also, the Cytotoxicity in [5] came out at 93 µM. In addition, the Reversal in the series on Plasmodium falciparum [6] was determined as 0%. Moreover, the logD in series [7] (pH 7, read-out: logD) was found to be 3.85. In the series on Plasmodium falciparum [8], this compound gave an Accumulation coefficient of 10. In addition, in series [9], the pKa stood at 4.14.

`O=C(NCCCCCCCCCCNC(=O)C1=CC2c3ccccc3C1c1ccccc12)C1=CC2c3ccccc3C1c1ccccc12` displayed a logP in series [1] of 9.16. For the same compound, the IC50 in the series on Plasmodium falciparum [3] (Plasmodium falciparum) amounted to 8 µM. In addition, in series [4], the HC50 was >2000 µM. Moreover, in series [5], the Cytotoxicity was > 2000 µM. In addition, the Reversal with Plasmodium falciparum [6] came out at 0%. The compound also registered a logD in series [7] of 9.16. The compound further had an Accumulation coefficient with Plasmodium falciparum [8] of 34. In addition, the pKa in series [9] was -1.14.

On to `COc1ccc(CCN(C)CCCC(C#N)(c2ccc(OC)c(OC)c2)C(C)C)cc1OC` (stereo not given), for which the IC50 is 0.8 µM in the series with Plasmodium falciparum [2] and 13.4 µM with Plasmodium falciparum [3] (Plasmodium falciparum). Further, the HC50 in series [4] was found to be 861 µM. For the same compound, the Reversal in the series on Plasmodium falciparum [6] was found to be 57%. Besides, in the series with Plasmodium falciparum [8], the Accumulation coefficient is recorded as 97. Further, the pKa in series [9] came out at 8.29.

As for `CN(C)C(=O)C1C2c3ccccc3C(c3ccccc32)C1C(=O)N(C)C` (stereo in doubt; 4), in the series with Plasmodium falciparum [3], the IC50 came out at 35.5 µM. The Cytotoxicity in series [5] was > 2000 µM. In the series with Plasmodium falciparum [6], the Reversal is given as 0%.

For the compound `CN(C)CC1C2c3ccccc3C(c3ccccc32)C1CN(C)C` (stereo in doubt; 5), the logP in series [1] (read-out: logP) was found to be 3.41. Further, the Reversal in the series on Plasmodium falciparum [11] was determined as 80%. The figures for the IC50 in the series on Plasmodium falciparum [2] and in the series with Plasmodium falciparum [3] (Plasmodium falciparum) were 0.25 µM and 2 µM, respectively. Further, the HC50 in series [4] was >2000 µM. In series [5], the Cytotoxicity was 1035 µM. Further, the logD in series [7] (pH 7, read-out: logD) worked out at 0. In [9], this compound yielded a pKa of 9.19.

`CCN(CC)CCCC(C)Nc1ccnc2cc(Cl)ccc12` (stereo not given) [CHLOROQUINE]: the figures for the Accumulation coefficient with Plasmodium falciparum [12] and in the series with Plasmodium falciparum [13] were 18 and 191, respectively. In the series with Plasmodium falciparum [3] (Plasmodium falciparum), the concentration for half-maximal inhibition (IC50) was 0.9 µM. Besides, the Reversal in the series with Plasmodium falciparum [6] was 0%.

Regarding `CNC1(C)C2CCC(C2)C1(C)C` (stereo not given) [MECAMYLAMINE], the logP in series [1] is given as 2.13. Also, the results for the IC50 in the series with Plasmodium falciparum [2] and with Plasmodium falciparum [3] (Plasmodium falciparum) were 6 µM and 91.4 µM, respectively. Besides, the Reversal in the series on Plasmodium falciparum [6] is on record as 15%. For the same compound, in [7] (pH 7, read-out: logD), the logD was -0.4. The same compound came in with an Accumulation coefficient in the series on Plasmodium falciparum [8] of 45. The compound further had a pKa in series [9] of 11.

In the case of `CC(CN1c2ccccc2Sc2ccccc21)N(C)C` (stereo not given) [PROMETHAZINE], the Accumulation coefficient in the series with Plasmodium falciparum [14] was 42. Further, in series [1] (read-out: logP), the logP came to 3.86. The results for the IC50 in the series on Plasmodium falciparum [2] and in the series on Plasmodium falciparum [3] (Plasmodium falciparum) were 0.4 µM and 20 µM, respectively. In [4], this compound registered a 50% haemolytic concentration (HC50) of 618 µM. Besides, in [5], the Cytotoxicity turned out to be 702 µM. In addition, the Reversal in the series on Plasmodium falciparum [6] is on record as 67%. For the same compound, the logD in [7] (pH 7, read-out: logD) came to 1.96. Moreover, the pKa in [9] worked out at 8.89.
